Test results reported in the RNAGym collection of RNA variant scans (doi:10.1126/science.aae0568).
Fewer inactive variants are shown than the library holds.

B1: tRNA (parent)
chain: GUUCCGUUGGCGUAAUGGUAACGCGUCUCCCUCCUAAGGAGAAGACUGCGGGUUCGAGUCCCGUACGGAACG

Variants of: B1
Experiment: yeast fitness relative to wild type (ratio to wild type); higher = fitter; tRNA-Arg(CCU), competitive growth, 37 C, YPD
In short: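 The tRNA-Arg(CCU) gene variants were made by chemical synthesis with a 3% per-site mutation rate at 69 sites and inserted at the native genomic locus of Saccharomyces cerevisiae. After pooling, the strains were competed in YPD at 37°C for 24 hours in six parallel replicates. Gene amplicons from the start population and each end population were read by 100-nucleotide paired-end sequencing, and Darwinian fitness relative to wild type was taken from genotype frequency changes. Genotypes needed ≥ 100 starting reads, and estimates < 0.5 were set to 0.5.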
In the case of GUUCCGUUGGCGUAAUGGUAACGCGUCUCCCUCCUAAGGAAAAGACUGCGGGUUCGAGGCCCGUACGGCACG [G41A U59G A69C], the yeast fitness is reported as at most 0.5.
GUUCCGUUGGCGUAACGGUAACGCGUAUCCCUCCUAAGGAGAAGUCUGCGGGUUCGAGUGCCGUUCGGAACG [U16C C27A A45U C60G A65U] gave a yeast fitness of 0.542.
Work on GUUCCGUUGGCGUAAUGGUAACGCGUCCCCCUCCUACGGAGAAGACCGCGGGUUCGAGUCCCGUACGGAACG [U28C A37C U47C] yielded a yeast fitness of 0.697.
Variant GUUCCGUUGGCGUAAUGGUAACGCGUCUCCCUCCGAAGGAGAAGACUGCGGGUUCGAGUCCCAUACGGAACG [U35G G63A] has a yeast fitness of 0.7.
GUUCGGUUGGCGUAAUGGUAACGCGUCUCCCUCCUAAGGAGAAGUCUGCGGGUUCGUGUCCCGUACGGAACG [C5G A45U A57U] showed a yeast fitness of 0.565.
Work on GUUCCGUUGGCGUGAUGGUAAGGCGCCUCCGUCCUAAGGAGAAGACUGCGGGUUCGAGUCCCGUACGGAACG [A14G C22G U26C C31G] yielded a yeast fitness of 0.615.
With GUUCCGUUGGCGUAAUGGUAUCGCCUCUCCCUCCUAGGGAGAGGACUGCGGGUUCGAGUCCCGUGCGGAACG [A21U G25C A37G A43G A65G] the yeast fitness was at most 0.5.
With GUUCCGUUGGCGUAAAGGUAACGCGUCUCCCUCCUAACGAGAAGACUGCGGGUUCGAGUCUCGCACGGAACG [U16A G38C C61U U64C] the yeast fitness was at most 0.5.
With GUUCCGUUGGCGUAAUGGUAACGCGUCUCCCUCCUAAGGAGAAGACUGCGGGUUCGAGUCACGUACGGGACG [C61A A69G] the yeast fitness was 0.584.
GUUCCGUUGGCGUAAUGGUAACGCGUCUCCCUCCUAAGGAAAAGACUGCGGGUUCGAGUCCCGUACGGAUCG [G41A A70U] gave a yeast fitness of 0.977.
Variant GUUUCGUUGGCGUAAUGGUAACGCGUUUCCCUCCUAAGGAGAAGACUGCGGGUUCGAGUCCCGUACGGAACG [C4U C27U] has a yeast fitness of 1.02.
With GUUUCGUUGGCGUAAUGGUAAGGCGUCUCCCUCCUAAGGAGGAGACUGCGGGUUCGAGUCCCGUACGGAACG [C4U C22G A42G] the yeast fitness was 0.695.
Work on GUUCAGUUGGCGUAAUGGUAUCGCGUCUCCCUCCUAAGGAGAAGACUGCGGGUUCGAGUCAGGUACGGAACG [C5A A21U C61A C62G] yielded a yeast fitness of at most 0.5.
GUUCCAUUGGCCUAAUGGUAACGCGUAUCCCUCCUAGGGAGAAGACUGUGGGUUCGAGUCCCGUACGGAACG [G6A G12C C27A A37G C49U] showed a yeast fitness of at most 0.5.
Variant GUUCAGUUGGCGUAAUGGUAACGCGUCUCCCUCCUAAGGAGAAGACUGCGAGUUCGAGUCCCGUACGGAACG [C5A G51A] has a yeast fitness of 0.71.
Work on GUUCCGUUGGCGUGAUGGUAACGAGUCUCCUUCCUAAGGUGAAGACUGCGGGUUCGAGUCCCGUACGGAGCG [A14G C24A C31U A40U A70G] yielded a yeast fitness of 0.571.
GUUCCGUUCGCGUAAUGGUAACGCGUCUCCCUCCUAAGCAAAUGACUGCGGGUUCGAGUCCCGUACGGAACG [G9C G39C G41A A43U] showed a yeast fitness of at most 0.5.
With GUUCCGUUGGCGUAAUGGUAACGCGUCUCCCUCCUUAGGAGAAGACUGCGGGUUCGAGUCCCAUACGGAACG [A36U G63A] the yeast fitness was 0.672.
GUUCGGUUGGCGUAAUGGUAACGCGUCUCCCUCCUAAGGAGUAGACUGCGGGUUCGAGUCCCGUACGGAACG [C5G A42U] showed a yeast fitness of 0.683.
Work on GUCCCGUUGGCGUAAUGGUAACGGGUCUCCCUCCUAAGGAGAAAACUGCGGGUUCGAGUCCCGUACGGAACG [U3C C24G G44A] yielded a yeast fitness of at most 0.5.
Variant GUUCCGUUGGCGUGAUGGUAACGUGUCUCCCUCCUAAGGAGACGACUGCGGGUUCGAGUCCCGUACGGAUCG [A14G C24U A43C A70U] has a yeast fitness of at most 0.5.
For GUUCCGUUGGCGUAAUCGUAACGCGUCUCCCUCCUAAGGAGCAGACUGCGGGUUCGAGUCACGUACGGAACG [G17C A42C C61A], the yeast fitness was at most 0.5.
With GUUUCGUUGGCGUAAUGGUUACGCGUGUCGCCCCUAAGGAGAGGACUGCGGGUUCGAGUCCCGUCCGCAACG [C4U A20U C27G C30G U32C A43G A65C G68C] the yeast fitness was at most 0.5.
GUUCCGUUGGCAUAAUGGUAACGCGUCUCCCCCCUAAGGCGAAGACUGCGAGUUCGAGUCCCGUACGGAACG [G12A U32C A40C G51A] gave a yeast fitness of at most 0.5.
GUUCCGUUGGCGUAAUGGUAACGCGUCUCCCUCCUAAGGAGAAGACUACGGGUUCGAGUCCCGUACGCAACG [G48A G68C] showed a yeast fitness of 0.985.
GUUGCGUUGGCGCAAUGGUAACGCGUCUCCCUCCUAAGGAGAAGACUGUGGGUUCGAGUGCCGUUCGGAACG [C4G U13C C49U C60G A65U] gave a yeast fitness of at most 0.5.
GUUCCGUUGGUGUACUGGUAGCGGGUCACCCUCCUAAGGAGAAGACUGCGGGUUCGAGUCUCGUACGGAACG [C11U A15C A21G C24G U28A C61U] gave a yeast fitness of at most 0.5.
Variant GUUCCAUUGGCGUAAUAGUAACGCGUUUCCCUACUACGGAGAAGACUGCGGGUUCGAGUCCCGUACGGAACG [G6A G17A C27U C33A A37C] has a yeast fitness of at most 0.5.
GUUCCGUUGGCGUAAUGGUAACGCGUCUCCCUCAUAAGGAGAAGACUGCGGGUUCGAGUCCCGUACGGAGCG [C34A A70G] showed a yeast fitness of 0.634.
GUUCCGUUGGCGUAUUGGUAACGCGUCUCCCUCCUUAGGAAAAGACUGCGGGUUCGAGUCCCGUACGGAACG [A15U A36U G41A] gave a yeast fitness of at most 0.5.
GUUCCGUUGGCGUAAUGGUAACACGUCUCCCUCCUAAGGAGAAGACUGCGGCUUCGAGUCCCGUACGGAACG [G23A G52C] gave a yeast fitness of 0.564.
GUUCAGUUGGCGUAAUGGUAACGCGUCUCCCUCCUAAGGAGAAGACUGCCGGUUCGAGUCCCGCACGGAACG [C5A G50C U64C] gave a yeast fitness of 0.73.
GUUCCAUUGGCGUAAUGGUAACGCGUCUACCUCCUAUGGAGAAGACUGCGGGUUCGAGUCCCGUACCGAACG [G6A C29A A37U G67C] gave a yeast fitness of at most 0.5.
For GUUCCGUUGGCGUAAUGGUAACGCAUCUCCCUCCUUAGGAGAAGCCUGCGGGUACGAGUCCCGUACGGAACG [G25A A36U A45C U54A], the yeast fitness was at most 0.5.
In the case of GUUCCGUUGGUGUAAUGGUAACGCGUCUCUCUCCUAAGGAGAAGACUGCGGGUUCGAGUCCCGUCCGGAACG [C11U C30U A65C], the yeast fitness is reported as at most 0.5.
GUUCUGUUGGCGUAAUGGCAACGCGUCACCCUCCUAAGGAGAAGACUGCGGGUUCGAGUCCCGUAUGAAACG [C5U U19C U28A C66U G68A] showed a yeast fitness of at most 0.5.
GUGCCGUUGGCGUGAUGGUAACGCGUCUCUCUCCUAAGGAGAAGACUCCGGGUUCGAGUCCCGUACGCAACG [U3G A14G C30U G48C G68C] showed a yeast fitness of at most 0.5.
